# Compounds with a hit are over-represented: about 3.1% of the library has one in this group of screens.
# KCNQ1 pot: potentiators or activators of KCNQ1 channel, primary screen, cell-based, thallium flux, high-throughput; AID 2648, 2010; Potassium voltage-gated channel subfamily KQT member 1 (Homo sapiens), P51787; CHO-K1 KCNQ1, thallium flux FluxOR fluorescence; stronger effect = higher value; 0.35% of 310,000 active; B-score at 10 µM;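 active means fluorescence ratio B-score, a plate-corrected score, at least three library SD, with initial intensity B-score within 5 SD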
#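 System: CHO-K1 cells stably expressing KCNQ1 / Medium: assay buffer for compound exposure, DMSO matched across wells / Reagent: thallium- and potassium-containing depolarizing buffer / Compound: one concentration, matched DMSO / Incubation: 20 min compound pretreatment at room temperature / Measured by: kinetic FluxOR fluorescence, 10 s baseline plus 110 s post-stimulus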
# KCNQ1 inh: inhibitors of human KCNQ1 channel, primary screen, cell-based, thallium flux, high-throughput; Potassium voltage-gated channel subfamily KQT member 1 (Homo sapiens), P51787; CHO-K1 KCNQ1, FluxOR thallium flux fluorescence; stronger effect = higher value; B-score at 10 µM; 1.3% of 310,000 active; AID 2642, 2010;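 active means compounds whose thallium flux B-score, printed positive for inhibition, exceeds three library SD while starting fluorescence stays within three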;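 further: channel opened by potassium depolarization with thallium stimulus after 20 min compound exposure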
# KCNK3 inh: human KCNK3 channel inhibitors, primary screen, CHO cells, FluxOR thallium flux, B-score; Potassium channel subfamily K member 3 (Homo sapiens), O14649; FluxOR fluorescence; stronger effect = lower value; B-score at 10 µM; 0.84% of 340,000 active;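 active means B-score under library mean minus 4 SD, starting fluorescence ratio at most library mean plus 5 SD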;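 further: more negative B-score means stronger inhibition of thallium flux through KCNK3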
# hERG rescue: hERG rescue from dofetilide block, primary screen, cell-based, CHO-hERG, FluxOR thallium flux, dofetilide IC70; dofetilide IC70 present; activation (rescue from dofetilide block), less the hit threshold, % at 10 µM; 0.51% of 310,000 active; AID 1511, 2009;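 active means activation above the mean of controls blocked by dofetilide plus 5 SD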;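 further: thallium influx through hERG after potassium depolarization seen as dye fluorescence rise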
# KCNK9 block: KCNK9 potassium channel inhibitors, primary screen, HEK293 cells, thallium flux | Potassium channel subfamily K member 9 (Homo sapiens), Q9NPC2 | FluxOR thallium flux fluorescence; stronger effect = lower value | B-score at 10 µM | 1.2% of 310,000 active | AID 488922, 2010;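 active means ratio B-score over 3 SD below the library mean, with starting fluorescence within 5 SD of its mean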;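 further: negative B-score means less thallium flux so channel inhibition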
# Target sequence (Q9NPC2 whole entry, looked up): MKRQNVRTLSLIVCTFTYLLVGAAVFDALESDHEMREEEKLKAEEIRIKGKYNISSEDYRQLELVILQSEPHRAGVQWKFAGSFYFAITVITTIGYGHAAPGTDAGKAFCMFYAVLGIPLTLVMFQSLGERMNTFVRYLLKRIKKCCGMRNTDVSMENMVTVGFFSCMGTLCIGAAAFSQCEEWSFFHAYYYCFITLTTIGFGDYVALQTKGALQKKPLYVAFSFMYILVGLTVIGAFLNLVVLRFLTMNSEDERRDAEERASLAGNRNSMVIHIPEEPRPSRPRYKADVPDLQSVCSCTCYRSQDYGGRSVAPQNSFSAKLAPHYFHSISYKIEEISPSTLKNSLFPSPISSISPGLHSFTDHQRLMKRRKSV
# KCNK9 block conf: KCNK9 potassium channel inhibitors, confirmation, HEK293 cells, thallium flux, duplicate. 43% of 4,900 active. shares compounds with KCNK9 block. inhibition, % at 10 µM. FluxOR thallium flux fluorescence;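 active means thallium signal inhibited by more than 5 SD of the compound-free buffer control wells, on both duplicate plates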
# Kir21 sel: mouse Kir2.1 channel inhibition, confirmation, selectivity assay for KCNK9 modulator project, cell-based, HEK293, thallium flux; shares compounds with KCNK9 block; AID 492993, 2010; inhibition, % at 10 µM; Kir2.1 cells, FluxOR thallium flux fluorescence; 4% of 4,900 active;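 active means thallium signal drop more than 5 SD beyond the mean of the no-compound control wells, seen in both duplicate plates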;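 further: signal is fluorescence rise after thallium addition divided by baseline fluorescence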
# HEK293 Tl ctr: thallium flux in non-induced HEK293 cells, confirmation, counter-screen for KCNK9 inhibitor project, cell-based, second counter screen, non-induced KCNK9-HEK293 | shares compounds with KCNK9 block | inhibition, % at 10 µM | FluxOR thallium flux | 40% of 4,900 active;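 active means thallium signal drop beyond 5 SD of the untreated control mean, on both duplicate plates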
# Numbers stand for hits; . = inactive; / = no result shown.
SMILES,KCNQ1 pot,KCNQ1 inh,KCNK3 inh,hERG rescue,KCNK9 block,KCNK9 block conf,Kir21 sel,HEK293 Tl ctr
COc1c(C)cc(C(=O)C2CCCN(C(=O)c3cccc(-n4cccn4)c3)C2)cc1C (stereo unspecified),.,.,.,.,.,.,.,.
O=C(CN1CCN(CC(=O)Nc2ccccc2Cl)CC1)NCC1(N2CCOCC2)CCCCC1,/,/,.,/,/,/,/,/
COc1ccccc1C(=O)NNC(=S)Nc1ccccc1,.,.,.,.,.,/,/,/
Cc1cccc(N2CCN(C(=O)c3ccc4nc(-c5ccco5)c(-c5ccco5)nc4c3)CC2C)c1 (stereo unspecified),.,.,.,.,-8.8,45%,.,.
O=C(Nc1cccc2ncccc12)c1ccco1,.,.,.,.,.,/,/,/
CCCCN(CC)C(=O)c1cc2cc3ccc(Cl)cc3nc2o1,.,.,.,.,-8.46,44.0%,.,.
COc1ccc(-c2cc(C(=O)OCC(=O)N(C)C3CCS(=O)(=O)C3)c3ccccc3n2)cc1OC (stereo unspecified),.,.,.,.,.,/,/,/
O=C(Nc1ccccc1F)C(=O)Nc1cccc2ccccc12,.,.,.,.,.,/,/,/
Cc1noc(C)c1S(=O)(=O)N(C)CC(=O)Nc1ccc(F)cc1,.,.,.,.,-11.2,.,.,.
CS(=O)(=O)N1CCN(Cc2ccccc2C(F)(F)F)CC1,.,.,.,.,.,/,/,/
O=C(NCCC1=CCCCC1)NC12CC3CC(CC(C3)C1)C2,.,6,.,.,.,.,.,.
O=C(c1ccc2c3c(cccc13)CC2)C1CCCN(Cc2cccnc2)C1 (stereo unspecified),.,.,.,.,.,.,.,.
CC1CCCC(C)N1C(=O)COC(=O)c1cc(Br)ccc1Cl (stereo unspecified),.,.,.,.,.,.,.,.
COc1cccc(C(=O)OCCN2CCCCC2)c1,.,.,.,.,.,.,.,.
CC(=O)c1ccc(OC(=O)CCN2c3ccccc3Sc3ccccc32)cc1,.,.,.,.,-12,74%,.,28%
COc1cc(CN2CCN(Cc3ccccc3C(F)(F)F)CC2)cc(OC)c1OC,.,.,.,.,.,.,.,.
CCOC(=O)c1c(C)oc2c1cc(O)c1ccccc12,.,.,.,.,.,/,/,/
CCCCOc1cccc(C(=O)Nc2ccc(S(=O)(=O)Nc3cc(C)on3)cc2)c1,.,.,.,.,.,/,/,/
CCOc1ccc(N(CC(=O)NC2CC3CCC2C3)S(=O)(=O)c2ccccc2)cc1 (stereo unspecified),.,.,.,.,.,/,/,/
CCOC(=O)C1=C(C)N=C2SC(CC)C(=O)N2C1c1cccc(F)c1 (stereo unspecified),.,.,.,.,-11.6,35.5%,.,34.0%
COC(=O)c1ccccc1NC(=O)/C=C/C(=O)O,.,.,.,.,.,/,/,/
CCOc1ccccc1NC(=O)C1CCC(=O)N1S(=O)(=O)c1ccc(C)cc1 (stereo unspecified),.,.,.,.,.,/,/,/
COC(=O)c1sc(-c2ccc(C(C)(C)C)cc2)cc1NC(=O)CSCC(=O)O,.,.,.,.,.,.,.,.
Cc1nn(-c2ccccc2)c(Cl)c1/C=C1/C(=N)N2N=C(C(C)C)SC2=NC1=O,.,.,.,.,.,/,/,/
